Experiments:
Details in all cases: tested as the 18F-labelled form
Rattus norvegicus [1] = organism: Rattus norvegicus; experiment: Regional uptake of [18F]AFA in striatum of rat pretreated with compound 7c; n=3; format: functional, organism-based
Rattus norvegicus [2] = organism: Rattus norvegicus; experiment: Regional uptake of [18F]AFA in cerebellum of rat pretreated with compound 7c; n=3; format: functional, organism-based
[3] = target: Sodium-dependent serotonin transporter (Rattus norvegicus) (UniProt P31652); experiment: Specific binding of [18F]AFA in rat thalamus after citalopram treatment; n=3; format: functional, tissue-based
Sodium-dependent serotonin transporter (Rattus norvegicus), sequence (P31652 whole entry): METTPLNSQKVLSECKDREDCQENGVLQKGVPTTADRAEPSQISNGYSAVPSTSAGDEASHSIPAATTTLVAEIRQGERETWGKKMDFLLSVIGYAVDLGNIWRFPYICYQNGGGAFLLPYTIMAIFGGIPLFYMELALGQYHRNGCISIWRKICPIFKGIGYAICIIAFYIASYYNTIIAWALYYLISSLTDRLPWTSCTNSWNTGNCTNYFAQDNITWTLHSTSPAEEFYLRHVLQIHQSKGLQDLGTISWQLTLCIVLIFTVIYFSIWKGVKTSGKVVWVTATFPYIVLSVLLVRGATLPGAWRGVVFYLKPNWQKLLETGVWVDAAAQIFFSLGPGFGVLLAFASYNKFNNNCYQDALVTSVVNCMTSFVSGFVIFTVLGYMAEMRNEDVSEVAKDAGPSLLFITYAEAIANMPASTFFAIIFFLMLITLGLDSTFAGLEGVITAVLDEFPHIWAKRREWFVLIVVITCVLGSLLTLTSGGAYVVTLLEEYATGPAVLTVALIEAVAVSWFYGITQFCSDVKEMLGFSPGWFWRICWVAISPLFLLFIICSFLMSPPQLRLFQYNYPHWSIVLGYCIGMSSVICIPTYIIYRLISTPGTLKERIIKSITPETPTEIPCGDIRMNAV
Outline: (§1)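 Rats, three per group, were pretreated iv with blocker at 2 mg/kg in saline, or with saline as control, 10–15 min before tail-vein F-18 radioligand (about 20 µCi). Killed at 60 min and regional %ID/g determined. Specific binding = (region activity − cerebellum activity)/cerebellum activity; mean ± SD.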

[4] = target: Sodium-dependent serotonin transporter (Rattus norvegicus) (UniProt P31652); experiment: Specific binding in rat hypothalamus at 90 min postinjection in vivo; format: functional, organism-based
Outline: (§2)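 Male Sprague-Dawley rats, n=3 per time point, received about 20 µCi of F-18 radioligand in saline iv by tail vein and were killed at 10–120 min. %ID/g was measured with decay and tail-residual correction. Hypothalamic specific binding = (%ID/g hypothalamus − %ID/g cerebellum)/%ID/g cerebellum; mean ± SD.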

[5] = target: Sodium-dependent serotonin transporter (Rattus norvegicus) (UniProt P31652); experiment: Specific binding of [18F]AFA in rat thalamus after GBR-12935 treatment; n=3; format: functional, tissue-based; outline: as §1
Rattus norvegicus [6] = organism: Rattus norvegicus; experiment: Regional uptake of [18F]AFA in cerebellum of rat pretreated with compound GBR-12935; n=3; format: functional, organism-based
Outline: (§3)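 Male Sprague-Dawley rats, three per group, received blocker (2 mg/kg iv in saline) or saline only (controls) 10–15 min before about 20 µCi of tail-vein F-18 radioligand. Killed 60 min after tracer. Blood and brain regions weighed and gamma-counted. %ID/g was decay- and tail-corrected; mean ± SD.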

[7] = target: Sodium-dependent serotonin transporter (Rattus norvegicus) (UniProt P31652); experiment: Specific binding of [18F]AFA in rat hypothalamus after nisoxetine treatment; n=3; format: functional, tissue-based; outline: as §1
Rattus norvegicus [8] = organism: Rattus norvegicus; experiment: Regional uptake of [18F]AFA in cerebellum of rat pretreated with compound nisoxetine; n=3; format: functional, organism-based; outline: as §3
Rattus norvegicus [9] = organism: Rattus norvegicus; experiment: Regional uptake of [18F]AFA in thalamus of rat pretreated with compound 7c; n=3; format: functional, organism-based
Rattus norvegicus [10] = organism: Rattus norvegicus; experiment: Regional uptake of [18F]AFA in hypothalamus of rat pretreated with compound GBR-12935; n=3; format: functional, organism-based; outline: as §3
Rattus norvegicus [11] = organism: Rattus norvegicus; experiment: Regional uptake of [18F]AFA in frontal cortex of rat pretreated with compound nisoxetine; n=3; format: functional, organism-based; outline: as §3
[12] = target: Sodium-dependent serotonin transporter (Rattus norvegicus) (UniProt P31652); experiment: Specific binding of [18F]-AFA in rat striatum after nisoxetine treatment; n=3; format: functional, tissue-based; outline: as §1
Rattus norvegicus [13] = organism: Rattus norvegicus; experiment: Regional uptake of [18F]AFA in blood of rat pretreated with compound nisoxetine; n=3; format: functional, organism-based; outline: as §3
[14] = target: Sodium-dependent serotonin transporter (Rattus norvegicus) (UniProt P31652); experiment: Specific binding in rat hypothalamus at 60 min postinjection in vivo; format: functional, organism-based; outline: as §2
Rattus norvegicus [15] = organism: Rattus norvegicus; experiment: Regional uptake of [18F]AFA in thalamus of rat pretreated with compound GBR-12935; n=3; format: functional, organism-based; outline: as §3
Rattus norvegicus [16] = organism: Rattus norvegicus; experiment: Regional uptake of [18F]AFA in thalamus of rat pretreated with compound citalopram; n=3; format: functional, organism-based; outline: as §3
[17] = target: Sodium-dependent serotonin transporter (Rattus norvegicus) (UniProt P31652); experiment: Specific binding of [18F]-AFA in rat striatum after citalopram treatment; n=3; format: functional, tissue-based; outline: as §1
[18] = target: Sodium-dependent serotonin transporter (Rattus norvegicus) (UniProt P31652); experiment: Specific binding of [18F]AFA in rat frontal cortex after GBR-12935 treatment; n=3; format: functional, tissue-based; outline: as §1
Rattus norvegicus [19] = organism: Rattus norvegicus; experiment: Regional uptake of [18F]AFA in frontal cortex of rat pretreated with compound GBR-12935; n=3; format: functional, organism-based; outline: as §3
Rattus norvegicus [20] = organism: Rattus norvegicus; experiment: Regional uptake of [18F]-AFA in striatum of rat pretreated with compound GBR-12935; n=3; format: functional, organism-based; outline: as §3
Rattus norvegicus [21] = organism: Rattus norvegicus; experiment: Regional uptake of [18F]AFA in blood of rat pretreated with compound 7c; n=3; format: functional, organism-based
Rattus norvegicus [22] = organism: Rattus norvegicus; experiment: Regional uptake of [18F]AFA in hippocampus of rat pretreated with compound citalopram; n=3; format: functional, organism-based; outline: as §3
Rattus norvegicus [23] = organism: Rattus norvegicus; experiment: Regional uptake of [18F]-AFA in hypothalamus of rat pretreated with compound nisoxetine; n=3; format: functional, organism-based; outline: as §3
[24] = target: Sodium-dependent serotonin transporter (Rattus norvegicus) (UniProt P31652); experiment: Specific binding of [18F]AFA in rat hypothalamus after GBR-12935 treatment; n=3; format: functional, tissue-based; outline: as §1
Rattus norvegicus [25] = organism: Rattus norvegicus; experiment: Regional uptake of [18F]AFA in cerebellum of rat pretreated with compound citalopram; n=3; format: functional, organism-based; outline: as §3
[26] = target: Sodium-dependent serotonin transporter (Rattus norvegicus) (UniProt P31652); experiment: Specific binding in rat hypothalamus at 30 min postinjection in vivo; format: functional, organism-based; outline: as §2
[27] = target: Sodium-dependent serotonin transporter (Rattus norvegicus) (UniProt P31652); experiment: Specific binding of [18F]AFA in rat hippocampus after nisoxetine treatment; n=3; format: functional, tissue-based; outline: as §1
Rattus norvegicus [28] = organism: Rattus norvegicus; experiment: Regional uptake of [18F]AFA in frontal cortex of rat pretreated with compound citalopram; n=3; format: functional, organism-based; outline: as §3
[29] = target: Sodium-dependent serotonin transporter (Rattus norvegicus) (UniProt P31652); experiment: Specific binding of [18F]AFA in rat hippocampus after citalopram treatment; n=3; format: functional, tissue-based; outline: as §1
[30] = target: Sodium-dependent serotonin transporter (Rattus norvegicus) (UniProt P31652); experiment: Specific binding of [18F]AFA in rat hippocampus after GBR-12935 treatment; n=3; format: functional, tissue-based; outline: as §1
Rattus norvegicus [31] = organism: Rattus norvegicus; experiment: Regional uptake of [18F]-AFA in blood of rat pretreated with compound GBR-12935; n=3; format: functional, organism-based; outline: as §3
[32] = target: Sodium-dependent serotonin transporter (Rattus norvegicus) (UniProt P31652); experiment: Specific binding of [18F]AFA in rat hypothalamus after citalopram treatment; n=3; format: functional, tissue-based; outline: as §1
Rattus norvegicus [33] = organism: Rattus norvegicus; experiment: Regional uptake of [18F]-AFA in frontal cortex of rat pretreated with compound 7c; n=3; format: functional, organism-based
Rattus norvegicus [34] = organism: Rattus norvegicus; experiment: Regional uptake of [18F]AFA in hypothalamus of rat pretreated with compound 7c; n=3; format: functional, organism-based
[35] = target: Sodium-dependent serotonin transporter (Rattus norvegicus) (UniProt P31652); experiment: Specific binding of [18F]AFA in rat frontal cortex after citalopram treatment; n=3; format: functional, tissue-based; outline: as §1
[36] = target: Sodium-dependent serotonin transporter (Rattus norvegicus) (UniProt P31652); experiment: Specific binding of [18F]AFA in rat frontal cortex after nisoxetine treatment; n=3; format: functional, tissue-based; outline: as §1
[37] = target: Sodium-dependent serotonin transporter (Rattus norvegicus) (UniProt P31652); experiment: Specific binding of [18F]AFA in rat striatum after GBR-12935 treatment; n=3; format: functional, tissue-based; outline: as §1
Rattus norvegicus [38] = organism: Rattus norvegicus; experiment: Regional uptake of [18F]AFA in striatum of rat pretreated with compound citalopram; n=3; format: functional, organism-based; outline: as §3
[39] = target: Sodium-dependent serotonin transporter (Rattus norvegicus) (UniProt P31652); experiment: Specific binding of [18F]AFA in rat thalamus after nisoxetine treatment; n=3; format: functional, tissue-based; outline: as §1
Rattus norvegicus [40] = organism: Rattus norvegicus; experiment: Regional uptake of [18F]AFA in striatum of rat pretreated with compound nisoxetine; n=3; format: functional, organism-based; outline: as §3
Rattus norvegicus [41] = organism: Rattus norvegicus; experiment: Regional uptake of [18F]AFA in hippocampus of rat pretreated with compound 7c; n=3; format: functional, organism-based
Rattus norvegicus [42] = organism: Rattus norvegicus; experiment: Regional uptake of [18F]AFA in hippocampus of rat pretreated with compound GBR-12935; n=3; format: functional, organism-based; outline: as §3
Rattus norvegicus [43] = organism: Rattus norvegicus; experiment: Regional uptake of [18F]AFA in thalamus of rat pretreated with compound nisoxetine; n=3; format: functional, organism-based; outline: as §3
[44] = target: Sodium-dependent serotonin transporter (Rattus norvegicus) (UniProt P31652); experiment: Specific binding in rat hypothalamus at 120 min postinjection in vivo; format: functional, organism-based; outline: as §2
[45] = target: Sodium-dependent serotonin transporter (Rattus norvegicus) (UniProt P31652); experiment: Specific binding in rat hypothalamus at 10 min postinjection in vivo; format: functional, organism-based; outline: as §2
Rattus norvegicus [46] = organism: Rattus norvegicus; experiment: Regional uptake of [18F]-AFA in blood of rat pretreated with compound citalopram; n=3; format: functional, organism-based; outline: as §3
Rattus norvegicus [47] = organism: Rattus norvegicus; experiment: Regional uptake of [18F]AFA in hypothalamus of rat pretreated with compound citalopram; n=3; format: functional, organism-based; outline: as §3
Rattus norvegicus [48] = organism: Rattus norvegicus; experiment: Regional uptake of [18F]AFA in hippocampus of rat pretreated with compound nisoxetine; n=3; format: functional, organism-based; outline: as §3

`CN(C)Cc1ccccc1Sc1ccc(F)cc1N` gave an Uptake (Rattus norvegicus [1]) of 0.12 %ID/g, an Uptake (Rattus norvegicus [2]) of 0.06 %ID/g and a Specific binding [3] of 0.98 %ID/g. For the same compound, the Specific binding (dimensionless ratio) [4] was 5.61, the Specific binding [5] was 4.57 %ID/g and the Uptake (Rattus norvegicus [6]) was 0.09 %ID/g. For the same compound, the Specific binding [7] was 3.82 %ID/g, the Uptake (Rattus norvegicus [8]) was 0.09 %ID/g and the Uptake (Rattus norvegicus [9]) was 0.15 %ID/g. The Uptake (Rattus norvegicus [10]) was 0.43 %ID/g, the Uptake (Rattus norvegicus [11]) was 0.36 %ID/g and the Specific binding [12] was 2.45 %ID/g. For the same compound, the Uptake (Rattus norvegicus [13]) was 0.1 %ID/g, the Specific binding [14] was 4.09 %ID/g and the Uptake (Rattus norvegicus [15]) was 0.36 %ID/g. It also gave an Uptake (Rattus norvegicus [16]) of 0.13 %ID/g, a Specific binding [17] of 0.6 %ID/g and a Specific binding [18] of 2.81 %ID/g. The Uptake (Rattus norvegicus [19]) was 0.33 %ID/g, the Uptake (Rattus norvegicus [20]) was 0.28 %ID/g and the Uptake (Rattus norvegicus [21]) was 0.07 %ID/g. It also gave an Uptake (Rattus norvegicus [22]) of 0.11 %ID/g, an Uptake (Rattus norvegicus [23]) of 0.48 %ID/g and a Specific binding [24] of 4.3 %ID/g. The Uptake (Rattus norvegicus [25]) was 0.06 %ID/g, the Specific binding [26] was 2.23 %ID/g and the Specific binding [27] was 1.96 %ID/g. It also gave an Uptake (Rattus norvegicus [28]) of 0.11 %ID/g, a Specific binding [29] of 0.81 %ID/g and a Specific binding [30] of 2.21 %ID/g. The Uptake (Rattus norvegicus [31]) was 0.09 %ID/g, the Specific binding [32] was 0.65 %ID/g and the Uptake (Rattus norvegicus [33]) was 0.14 %ID/g. For the same compound, the Uptake (Rattus norvegicus [34]) was 0.13 %ID/g, the Specific binding [35] was 0.64 %ID/g and the Specific binding [36] was 2.88 %ID/g. For the same compound, the Specific binding [37] was 2.56 %ID/g, the Uptake (Rattus norvegicus [38]) was 0.1 %ID/g and the Specific binding [39] was 3.53 %ID/g. It also gave an Uptake (Rattus norvegicus [40]) of 0.31 %ID/g, an Uptake (Rattus norvegicus [41]) of 0.13 %ID/g and an Uptake (Rattus norvegicus [42]) of 0.28 %ID/g. The Uptake (Rattus norvegicus [43]) was 0.47 %ID/g, the Specific binding (dimensionless ratio) [44] was 4.92 and the Specific binding [45] was 0.89 %ID/g. It also gave an Uptake (Rattus norvegicus [46]) of 0.08 %ID/g, an Uptake (Rattus norvegicus [47]) of 0.1 %ID/g and an Uptake (Rattus norvegicus [48]) of 0.28 %ID/g.
